TAAR1 antag: human TAAR1 antagonists, primary screen, Fluo-8 calcium fluorescence, CHO RD-HGA16 cells. AID 624466, 2012. Trace amine-associated receptor 1 (Homo sapiens), Q96RJ0. inhibition, % at 3 µM. hit rate 1.5% among 360,000. antagonist;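 active means inhibition above a per-plate cutoff, the mean inhibition of test compounds on that plate plus 3 SD, cut at about 49% in these data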;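 further: 0% = DMSO plus EC80 beta-PEA response and 100% = DMSO alone without agonist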
Target sequence (Q96RJ0 whole entry, looked up): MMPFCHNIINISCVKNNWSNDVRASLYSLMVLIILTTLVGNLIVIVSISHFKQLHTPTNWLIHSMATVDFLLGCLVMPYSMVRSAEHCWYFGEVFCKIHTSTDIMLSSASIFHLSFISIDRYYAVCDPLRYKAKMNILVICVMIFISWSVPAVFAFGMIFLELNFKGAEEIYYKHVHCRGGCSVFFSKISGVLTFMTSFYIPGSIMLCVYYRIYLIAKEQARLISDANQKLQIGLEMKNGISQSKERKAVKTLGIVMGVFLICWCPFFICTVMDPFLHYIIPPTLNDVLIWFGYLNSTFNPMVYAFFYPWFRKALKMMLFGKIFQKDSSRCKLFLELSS
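Material: CHO RD-HGA16 cells bearing hTAAR1; compound dosing: one-point dosing, 3 µM nominal final; schedule: dye loading 75 min at 37 °C, then 30 min room temperature; measured by: calcium fluorescence with Fluo-8; control set: vehicle and agonist controls; replication: n of 1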
TAAR1 agonist: human TAAR1 agonists, primary screen, Fluo-8 calcium fluorescence, CHO RD-HGA16 cells | activation, % at 3 µM | AID 624467, 2012 | hit rate 0.99% among 360,000 | vehicle wells 0%, saturating PEA agonist 100%;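 active means activation above the mean activation of all test compounds in the run plus 3 SD, cut at about 38% in these data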
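Test system: RD-HGA16 (CHO) cells co-expressing Gα16 and hTAAR1 / Benchmarks: DMSO vehicle as 0%, PEA at EC100 as 100% / Repeats: no replicates (n 1) / Measure: % activation from peak over basal fluorescence ratio, DMSO-to-PEA scaled / Timing: 17-24 h plating, Fluo-8 75 min 37 °C, 30 min RT / Technique: kinetic Fluo-8 calcium fluorescence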
GalR3 antag: GalR3 antagonists in HEK293 cells, primary screen, cell-based, fluorescence readout; Galanin receptor type 3 (Homo sapiens), O60755; hit rate 0.44% among 360,000; inhibition, % at 3 µM; HEK293 GalR3-CNG cAMP membrane potential fluorescence; galR3 body fused to GalR1 C-terminus;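 active means inhibition above the screen-wide average plus 3 SD, cut at about 13% in these data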;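 further: forskolin and galanin both at EC90 stimulate the cells; cAMP rise reported by CNG channel membrane potential dye signal; 0% = forskolin plus galanin with DMSO and 100% = forskolin alone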
OX1R antag-1: antagonists of human orexin 1 receptor (OX1R); hit rate 1.8% among 330,000; AID 485270, 2010; OX1R-expressing cells, FRET antagonist read-out; Orexin/Hypocretin receptor type 1 (Homo sapiens), O43613; inhibition, % at 6.6 µM; in the data active means inhibition mostly above about 38%, no sharp cut-off; inactive means mostly below about 40%;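 further: 0% = agonist challenge alone and 100% = reference antagonist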
Target sequence (O43613 whole entry, looked up): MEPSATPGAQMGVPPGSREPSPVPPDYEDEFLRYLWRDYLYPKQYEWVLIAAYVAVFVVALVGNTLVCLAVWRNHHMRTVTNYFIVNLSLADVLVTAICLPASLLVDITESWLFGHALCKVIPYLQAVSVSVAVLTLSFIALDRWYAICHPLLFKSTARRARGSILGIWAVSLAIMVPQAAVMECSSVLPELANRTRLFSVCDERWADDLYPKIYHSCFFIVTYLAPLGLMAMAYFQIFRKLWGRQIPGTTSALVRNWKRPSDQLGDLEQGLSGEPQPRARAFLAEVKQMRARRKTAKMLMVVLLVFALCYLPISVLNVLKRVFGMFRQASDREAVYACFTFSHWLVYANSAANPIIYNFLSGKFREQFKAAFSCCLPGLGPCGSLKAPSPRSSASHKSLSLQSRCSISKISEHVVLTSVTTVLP
OX1R antag-2: OX1R (HCRTR1) antagonists, primary screen, fluorescence, CHO/OX1R cells, Fluo-8 calcium, orexin A. Fluo-8 calcium fluorescence. inhibition, % at 5 µM. hit rate 0.43% among 330,000;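 active means inhibition above its plate's threshold, mean inhibition of all tested compounds on the plate plus 3 SD, cut at about 37% in these data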;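 further: 0% = orexin A challenge wells and 100% = SB-334867-A antagonist wells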
CHO parental Ca: ATP-evoked calcium signal inhibitors, parental CHO, primary screen, counter-screen for OX1R antagonist project, cell-based, fluorescence, Fluo-8 calcium dye; parental CHO-K1, ATP-induced calcium, Fluo-8 fluorescence; inhibition, % at 5.6 µM; hit rate 0.63% among 330,000; AID 463079, 2010;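 active means inhibition above that plate's mean sample inhibition plus 3 SD, cut at about 26% in these data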;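 further: 0% = ATP-challenged DMSO wells and 100% = DMSO wells without ATP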
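Assay system: parental CHO cells; Read-out basis: percent inhibition of ATP-evoked calcium rise, normalized to controls; Benchmarks: ATP and no-ATP DMSO wells; Compound dosing: single nominal dose of 5.6 µM per compound; Signal: Fluo-8 calcium dye fluorescence; Also added: ATP as calcium-mobilizing challenge; Repeats: singlicate.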
TAAR1 ag conf: human TAAR1 agonists, retest of hits, confirmation, Fluo-8 calcium fluorescence, CHO RD-HGA16 cells; hit rate 82% among 2,400; activation, % at 3 µM; AID 651783, 2012; shares compounds with TAAR1 agonist; scaled: DMSO 0%, maximal phenethylamine 100%;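 active means activation above a cutoff set at the run's mean compound activation plus 3 SD, cut at about 39% in these data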
Ga16 nonsel ag: nonselective calcium mobilization agonists, CHO-Ga16 cells, counter-screen for hTAAR1 agonist project, cell-based, fluorescence, CHO-Ga16 parental line; shares compounds with TAAR1 agonist; Fluo-8 calcium fluorescence; normalized to maximal ATP response, DMSO zero; activation, % at 3 µM; hit rate 50% among 2,400; AID 651787, 2012;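 active means activation above the run cutoff, the mean activation over all tested wells plus 3 SD, cut at about 12% in these data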;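 further: 0% = DMSO wells and 100% = maximal ATP response on the peak over basal ratio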
TAAR1 desensitize: TAAR1 desensitization by agonist hits, confirmation, counter-screen for TAAR1 agonist project, cell-based, fluorescence, tachyphylaxis; CHO RD-HGA16 hTAAR1, Fluo-8 calcium, beta-PEA response inhibition; shares compounds with TAAR1 agonist; inhibition, % at 3 µM; hit rate 46% among 2,400; AID 651951, 2012;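 active means inhibition above the run cutoff, the mean inhibition of all test compounds plus 3 SD, cut at about 49% in these data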;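 further: beta-PEA stimulus applied at its EC80; loss of beta-PEA calcium signal after compound pretreatment read as receptor desensitization; 0% = DMSO with beta-PEA at EC80 and 100% = DMSO alone without agonist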
Ga16 antag count: inhibition of ATP-evoked calcium response in CHO-Ga16 cells, counter-screen for TAAR1 agonist project, cell-based, fluorescence. CHO-Ga16 ATP-induced calcium, Fluo-8 fluorescence. hit rate 39% among 2,400. shares compounds with TAAR1 agonist. inhibition, % at 3 µM;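 active means inhibition above the plate's mean compound inhibition plus 3 SD, computed per plate, cut at about 22% in these data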;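 further: 0% = EC80 ATP with DMSO and 100% = DMSO wells without ATP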
An asterisk follows results filed as active. A selection: hits, their analogues and other compounds. The true share with any hit is near 4.3%.

What do the screens show for `Cc1cc2c(cc(C(=O)OCC(=O)NC3CCCCC3)n2C)o1`?
TAAR1 antag: 51.5*; TAAR1 agonist: 66.5*; GalR3 antag: -1.4; TAAR1 ag conf: 23.3; Ga16 nonsel ag: 33.9*; TAAR1 desensitize: 52.0*; Ga16 antag count: 41.9*

How did O=C1OC(N2CCN(C(=O)c3ccco3)CC2)c2ccccc21 (stereo not drawn) do in these assays?
TAAR1 antag: 10.9; TAAR1 agonist: 51.6*; GalR3 antag: 2.3; OX1R antag-1: 7.4; OX1R antag-2: -7.2; CHO parental Ca: -7.2; TAAR1 ag conf: 65.5*; Ga16 nonsel ag: 0.4; TAAR1 desensitize: 16.6; Ga16 antag count: 8.2

How did CC(C)C[C@@H]1COc2cccc(N3CCC[C@@H]3CO)c2S(=O)(=O)N1 do in these assays?
TAAR1 antag: 5.3; TAAR1 agonist: 23.0; GalR3 antag: 0.2

What do the screens show for `N#CC1=C(N)OC2=C(CC/C2=C\c2ccccc2)C1c1ccccc1` (stereo not drawn)?
TAAR1 antag: 70.7*; TAAR1 agonist: 64.2*; GalR3 antag: 0.3; OX1R antag-1: 25.8; OX1R antag-2: 14.8; CHO parental Ca: 8.6; TAAR1 ag conf: 45.6*; Ga16 nonsel ag: 68.7*; TAAR1 desensitize: 67.1*; Ga16 antag count: 77.1*

Results for CCn1cc(C(=O)O)c(=O)c2cc(F)c(N/N=C/c3ccccc3)cc21 ?
TAAR1 antag: 69.9*; TAAR1 agonist: 55.9*; GalR3 antag: 3.2; OX1R antag-1: 2.5; OX1R antag-2: 0.6; CHO parental Ca: 2.0; TAAR1 ag conf: 82.1*; Ga16 nonsel ag: 2.5; TAAR1 desensitize: 85.0*; Ga16 antag count: 8.1

How did CCOC(=O)c1ccc(NS(=O)(=O)c2ccc(SC)cc2)cc1 do in these assays?
TAAR1 antag: 14.4; TAAR1 agonist: 45.8*; GalR3 antag: -4.1; OX1R antag-1: 17.3; OX1R antag-2: 3.6; CHO parental Ca: -3.5; TAAR1 ag conf: 39.6*; Ga16 nonsel ag: 19.0*; TAAR1 desensitize: 36.3; Ga16 antag count: 25.6*

Results for CCOC(=O)C1CCCN(S(=O)(=O)c2ccccc2)C1 (stereo not drawn) ?
TAAR1 antag: 2.6; TAAR1 agonist: 5.9; GalR3 antag: -7.0; OX1R antag-1: 16.6; OX1R antag-2: -21.2; CHO parental Ca: -3.8

How did CN(C)CCSc1nnc2[nH]c3ccccc3c2n1 do in these assays?
TAAR1 antag: 5.7; TAAR1 agonist: 43.5*; GalR3 antag: -4.2; OX1R antag-1: 53.5; OX1R antag-2: 1.5; CHO parental Ca: -8.2; TAAR1 ag conf: 83.1*; Ga16 nonsel ag: 0.1; TAAR1 desensitize: 41.1; Ga16 antag count: -1.6

How did CCCc1c(Cc2cccc(F)c2)ncn1CCc1ccccc1OC do in these assays?
TAAR1 antag: 35.2; TAAR1 agonist: 50.4*; GalR3 antag: -7.5; TAAR1 ag conf: 78.5*; Ga16 nonsel ag: 13.5*; TAAR1 desensitize: 61.1*; Ga16 antag count: 20.0

What do the screens show for `N#Cc1cc(C(=O)c2ccccc2O)cn(-c2nccs2)c1=O`?
TAAR1 antag: 71.1*; TAAR1 agonist: 125.7*; GalR3 antag: -3.0; OX1R antag-1: 8.5; OX1R antag-2: 39.9; CHO parental Ca: 30.8; TAAR1 ag conf: 90.4*; Ga16 nonsel ag: 84.1*; TAAR1 desensitize: 64.7*; Ga16 antag count: 58.8*

Results for COc1ccc(C(CNC(=O)c2cccc(S(=O)(=O)Nc3ccc(F)cc3)c2)N2CCOCC2)cc1 (stereo not drawn) ?
TAAR1 antag: -14.7; TAAR1 agonist: 8.8; GalR3 antag: -4.8

Results for CCCc1cc(=O)[nH]c(NCCc2ccccc2)n1 ?
TAAR1 antag: 2.1; TAAR1 agonist: 7.3; GalR3 antag: -2.8; OX1R antag-1: 0.2; OX1R antag-2: -9.0; CHO parental Ca: -12.0

Results for CN(CC(=O)NCc1ccco1)CC(=O)Nc1c(Cl)cccc1Cl ?
TAAR1 antag: -5.5; TAAR1 agonist: 1.0; GalR3 antag: -3.4; OX1R antag-1: 5.4; OX1R antag-2: -10.8; CHO parental Ca: -7.2

How did NC(c1ccc(F)c(F)c1)c1nc(-c2cc(F)cc(F)c2)cs1 (stereo not drawn) do in these assays?
TAAR1 antag: -8.6; TAAR1 agonist: 2.4; GalR3 antag: -4.8

Results for NC(=Nc1ccccc1)Nc1ccccc1 ?
TAAR1 antag: 78.6*; TAAR1 agonist: 87.5*; GalR3 antag: -8.9; OX1R antag-1: 5.5; OX1R antag-2: 34.6; CHO parental Ca: 41.6*; TAAR1 ag conf: 117.6*; Ga16 nonsel ag: 83.1*; TAAR1 desensitize: 94.3*; Ga16 antag count: 67.0*

What do the screens show for `COc1ccc(N2CCN(S(=O)(=O)CCNC(=O)c3cc(=O)c4ccccc4o3)CC2)cc1`?
TAAR1 antag: -7.9; TAAR1 agonist: -0.6; GalR3 antag: -6.8; OX1R antag-1: 8.1; OX1R antag-2: -17.5; CHO parental Ca: -18.7

What do the screens show for `C[C@H]1CN([C@@H](C)CO)C(=O)CCCn2cc(nn2)CO[C@@H]1CN(C)C(=O)Cc1ccccc1`?
TAAR1 antag: -0.5; TAAR1 agonist: 1.5; GalR3 antag: -2.4

Results for O=C1CCC/C=C\C[C@H](CC(=O)N(CCO)Cc2ccccc2)C(=O)N2CCC[C@@H]2CO1 ?
TAAR1 antag: -5.1; TAAR1 agonist: 1.2; GalR3 antag: -5.6; OX1R antag-1: 5.9; OX1R antag-2: -11.6; CHO parental Ca: -2.8

Bioassay records: PubChem, The Scripps Research Institute Molecular Screening Center
